High-throughput results as filed in PubChem BioAssay.
Compounds with a hit are over-represented: about 4.1% of the library has one in this group of screens.
KCNQ1 act: potentiators or activators of KCNQ1 channel, primary screen, cell-based, thallium flux, high-throughput. B-score at 10 µM. CHO-K1 KCNQ1, thallium flux FluxOR fluorescence; hits give high values. actives 0.35% (n = 310,000);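 active = fluorescence ratio B-score, a plate-corrected score, at least three library SD, with initial intensity B-score within 5 SD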
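System: CHO-K1 cells stably expressing KCNQ1 / Medium: assay buffer for compound exposure, DMSO matched across wells / Reagent: thallium- and potassium-containing depolarizing buffer / Compound: one concentration, matched DMSO / Incubation: 20 min compound pretreatment at room temperature / Measured by: kinetic FluxOR fluorescence, 10 s baseline plus 110 s post-stimulus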
KCNK3 block: human KCNK3 channel inhibitors, primary screen, CHO cells, FluxOR thallium flux, B-score; actives 0.84% (n = 340,000); Potassium channel subfamily K member 3 (Homo sapiens), O14649; B-score at 10 µM; FluxOR fluorescence; hits give low values;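 active = B-score under library mean minus 4 SD, starting fluorescence ratio at most library mean plus 5 SD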;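 also: more negative B-score means stronger inhibition of thallium flux through KCNK3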
KCNQ1 block: inhibitors of human KCNQ1 channel, primary screen, cell-based, thallium flux, high-throughput | Potassium voltage-gated channel subfamily KQT member 1 (Homo sapiens), P51787 | CHO-K1 KCNQ1, FluxOR thallium flux fluorescence; hits give high values | B-score at 10 µM | actives 1.3% (n = 310,000);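 active = compounds whose thallium flux B-score, printed positive for inhibition, exceeds three library SD while starting fluorescence stays within three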;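 also: channel opened by potassium depolarization with thallium stimulus after 20 min compound exposure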
KCNK9 inh: KCNK9 potassium channel inhibitors, primary screen, HEK293 cells, thallium flux. actives 1.2% (n = 310,000). B-score at 10 µM. AID 488922, 2010. FluxOR thallium flux fluorescence; hits give low values;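 active = ratio B-score over 3 SD below the library mean, with starting fluorescence within 5 SD of its mean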;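 also: negative B-score means less thallium flux so channel inhibition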
Target sequence (Q9NPC2 whole entry, looked up): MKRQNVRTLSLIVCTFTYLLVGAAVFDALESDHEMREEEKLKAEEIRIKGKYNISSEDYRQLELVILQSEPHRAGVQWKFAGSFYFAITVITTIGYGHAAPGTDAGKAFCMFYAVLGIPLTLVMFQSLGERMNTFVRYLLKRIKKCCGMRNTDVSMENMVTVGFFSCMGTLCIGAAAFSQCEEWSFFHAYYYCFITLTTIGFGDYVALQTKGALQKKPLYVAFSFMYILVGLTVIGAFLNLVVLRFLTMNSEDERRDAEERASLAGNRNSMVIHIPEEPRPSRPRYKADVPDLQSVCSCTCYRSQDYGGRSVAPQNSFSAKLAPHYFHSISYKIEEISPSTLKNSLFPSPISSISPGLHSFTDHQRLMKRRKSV
Cl transport mod: KCC2 cotransporter modulators, thallium flux, primary screen, cell-based, HEK293 KCC2, FluoZin-2 fluorescence, MLSMR | Solute carrier family 12 member 5 (Homo sapiens), Q9H2X9 | KCC2 cells, thallium flux FluoZin-2 fluorescence | B-score of Tl+ flux slope (higher = more flux/activation; lower = inhibition) at 10 µM | actives 2.2% (n = 190,000);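 active = thallium flux slope and its plate-corrected score both differing from the plate sample mean at a set confidence after two filtering rounds, in either direction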;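 also: slope of fluorescence scaled to starting intensity during 10 to 20 s after thallium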
hERG rescue: hERG rescue from dofetilide block, primary screen, cell-based, CHO-hERG, FluxOR thallium flux, dofetilide IC70; activation (rescue from dofetilide block), less the hit threshold, % at 10 µM; AID 1511, 2009; actives 0.51% (n = 310,000); dofetilide IC70 present; Voltage-gated inwardly rectifying potassium channel KCNH2 (Homo sapiens), Q12809;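 active = activation above the mean of controls blocked by dofetilide plus 5 SD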;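 also: thallium influx through hERG after potassium depolarization seen as dye fluorescence rise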
KCC2 sec1: KCC2 modulators in sodium-free buffer, confirmation, cell-based, HEK293 KCC2, thallium flux, secondary assay; shares compounds with Cl transport mod; FluoZin2 fluorescence; hits give high values; normalised thallium flux (F/F0 slope) at 10 µM; actives 15% (n = 3,700);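 active = thallium flux slope above the same plate's solvent-only control mean plus 3 SD; inconclusive = the two replicate wells disagree; inactive = no significant difference from solvent-only control wells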
KCC2 bumet counter: thallium flux persisting under bumetanide in KCC2 cells, confirmation, counter-screen for KCC2 modulator project, cell-based, HEK293 KCC2, FluoZin2, secondary assay 3. shares compounds with Cl transport mod. HEK293-KCC2 + bumetanide/ouabain; hits give high values. normalized thallium flux at 10 µM. actives 49% (n = 3,700);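 active = thallium entry rate above the same plate's blocked-transporter control wells by more than 3 SD; inconclusive = the two repeat wells disagree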;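 also: raw slope of fluorescence over initial fluorescence between 10 and 20 s after thallium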
KCC2 sec2: KCC2 modulators without ouabain present, confirmation, cell-based, HEK293 KCC2, thallium flux, FluoZin2, secondary assay 2; shares compounds with Cl transport mod; thallium flux FluoZin2 fluorescence; actives lie on both sides; F/F0 rise rate, 10–20 s post-thallium; normalized thallium flux at 10 µM; actives 23% (n = 3,700); AID 1715, 2009;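 active = thallium flux slope more than 3 SD above or below the plate's solvent-only control mean, mostly below; inconclusive = the two repeat wells disagreed; inactive = no significant shift from solvent-only controls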
HEK293 Tl flux: thallium flux modulation in parental HEK cells, confirmation, counter-screen for KCC2 modulator project, cell-based, counterscreen 1; thallium flux rate (normalised fluorescence) at 10 µM; shares compounds with Cl transport mod; HEK293 parental cells, thallium flux FluoZin2, ouabain; baseline-ratio fluorescence slope, 10–20 s after thallium; AID 1716, 2009; actives 46% (n = 3,700);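 active = thallium flux rate significantly above the same plate's solvent-only control wells, beyond their mean plus 3 SD; inconclusive = the two replicate wells gave conflicting results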
KCC2 retest ouab: KCC2 inhibitors and activators, ouabain retest, confirmation, HEK-KCC2 cells; HEK293-KCC2, thallium flux FluoZin2 fluorescence; bidirectional: low = inhibitor, high = activator; raw Tl+ flux slope (below DMSO = inhibition, above = activation) at 10 µM; AID 1717, 2009; shares compounds with Cl transport mod; actives 48% (n = 3,700);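 active = thallium flux slope beyond 3 SD from same-plate DMSO control mean in most replicates, usually higher, sometimes lower; inconclusive = repeat tests gave conflicting results; inactive = no significant difference from controls in most replicates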;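 also: slope of initial-normalized fluorescence between seconds 10 and 20 after thallium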
HEK293 Tl flux2: native HEK Tl+ uptake effects, second counter-screen – HEK cells, counterscreen 2, counter-screen for KCC2 modulator project, confirmation | shares compounds with Cl transport mod | actives 33% (n = 3,700) | thallium flux slope at 10 µM | HEK293 parental, thallium flux FluoZin-2 fluorescence slope | AID 1718, 2009;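 active = thallium flux slope above the same plate's solvent-control mean plus 3 SD in both duplicate wells; inconclusive = duplicate wells that disagreed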;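 also: run without ouabain in cells lacking the KCC2 cotransporter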
Large screens that a line does not name were inactive (follow-up assays come after a bar, where shown).

O=C(Nc1nccs1)c1cc(-c2ccco2)nc2ccccc12	none (no result: Cl transport mod)
Cc1cc(C)n(C(=O)/C(C#N)=N/Nc2cc(Cl)cc(Cl)c2)n1	KCNQ1 block 8, Cl transport mod -7.72 | KCC2 sec1 inconclusive | KCC2 bumet counter inconclusive | KCC2 sec2 inactive | HEK293 Tl flux inactive | KCC2 retest ouab 0.0137 | HEK293 Tl flux2 inactive
S=c1[nH]nc(-c2ccccc2)n1/N=C/c1ccc(-c2ccccc2Cl)o1	KCNQ1 act 8, Cl transport mod 6.8 | KCC2 sec1 inactive | KCC2 bumet counter 0.014 | KCC2 sec2 inconclusive | HEK293 Tl flux 0.02 | KCC2 retest ouab 0.027 | HEK293 Tl flux2 0.018
CCN(C(=O)COC(=O)CCCOc1ccc(Cl)cc1C)c1c(N)n(Cc2ccccc2)c(=O)[nH]c1=O	none (no result: KCNQ1 act, KCNQ1 block, KCNK9 inh, Cl transport mod, hERG rescue)
CC1=NN(C(N)=S)C(=O)C1N=Nc1ccccc1 (stereo not drawn)	Cl transport mod 5.22 | KCC2 sec1 inactive | KCC2 bumet counter 0.0244 | KCC2 sec2 inactive | HEK293 Tl flux inconclusive | KCC2 retest ouab inconclusive | HEK293 Tl flux2 inactive
CCOC(=O)C1(C#N)Cc2ccccc2C1	none (no result: KCNQ1 act, KCNQ1 block, KCNK9 inh, Cl transport mod, hERG rescue)
CC(=O)Oc1c(-c2ccco2)oc2ccccc2c1=O	KCNQ1 act 8, Cl transport mod 40.1 | KCC2 sec1 0.0455 | KCC2 bumet counter 0.0709 | KCC2 sec2 0.0573 | HEK293 Tl flux 0.0568 | KCC2 retest ouab 0.0562 | HEK293 Tl flux2 0.0556
COc1ccccc1Oc1ccc(S(=O)(=O)N2CCCCC2)cc1NC(=O)CCNC(C)=O	none (no result: Cl transport mod)
COC(=O)C(Cc1ccccc1)NC(=O)CC(C)CC(=O)Nc1ccc(C)cc1 (stereo not drawn)	none (no result: Cl transport mod)
NC1=NC2(CCCCC2)n2c(nc3ccccc32)N1	none (no result: Cl transport mod)
CCOc1ccc(N(CCCCO)C(=S)NC(=O)c2ccc(C)c(Br)c2)cc1	Cl transport mod 13 | KCC2 sec1 inactive | KCC2 bumet counter 0.049 | KCC2 sec2 0.044 | HEK293 Tl flux 0.029 | KCC2 retest ouab 0.046 | HEK293 Tl flux2 0.033
O=C(O)COc1ccccc1/C=N/NC(=O)CNC(=O)c1ccco1	none (no result: Cl transport mod)
